KCNK9 block: human KCNK9 channel inhibition; HEK293 KCNK9, FluxOR thallium flux fluorescence; hits give low values; hit rate 1.2% among 310,000; AID 488922; B-score at 10 µM;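 active means ratio B-score over 3 SD below the library mean, with starting fluorescence within 5 SD of its mean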;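 further: negative B-score means less thallium flux so channel inhibition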
KCNK3 block: human KCNK3 channel inhibition, primary screen | O14649 | CHO-KCNK3 thallium flux, FluxOR fluorescence; hits give low values | B-score at 10 µM | hit rate 0.84% among 340,000 | AID 602410;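 active means B-score under library mean minus 4 SD, starting fluorescence ratio at most library mean plus 5 SD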;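 further: more negative B-score means stronger inhibition of thallium flux through KCNK3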
KCNQ1 act: potentiators or activators of human KCNQ1 potassium channel; P51787; CHO-K1 KCNQ1, thallium flux FluxOR fluorescence; hits give high values; B-score at 10 µM; hit rate 0.35% among 310,000; AID 2648;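 active means fluorescence ratio B-score, a plate-corrected score, at least three library SD, with initial intensity B-score within 5 SD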
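assay system = KCNQ1-transfected CHO-K1 cells | medium = assay buffer with matched DMSO | probe or stimulus = depolarizing K+/Tl+ stimulus, K2SO4 and Tl2SO4 each 12.5 mM in 5x stock | dosing = single dose | incubation = dye 90 min, compound 20 min, room temperature | detection = kinetic FluxOR fluorescence, 10 s baseline plus 110 s post-stimulus | evaluation = ratio B score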
Kir21 block: Kir2.1 (mouse) channel inhibition | P35561 | HEK293-Kir2.1, FluxOR thallium flux fluorescence; hits give low values | B-score at 10 µM | hit rate 0.85% among 310,000 | AID 1672;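 active means fluorescence ratio B-score at or below minus 3 SD of library scores, with starting-brightness B-score within 2 SD, cut at about -4.2 in these data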;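 further: channel flux triggered by added potassium and thallium sulfate stimulus; B-score of peak minus minimum fluorescence over baseline after thallium stimulus; more negative B-score means stronger Kir2.1 block with less thallium influx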
Target sequence (P35561 whole entry, looked up): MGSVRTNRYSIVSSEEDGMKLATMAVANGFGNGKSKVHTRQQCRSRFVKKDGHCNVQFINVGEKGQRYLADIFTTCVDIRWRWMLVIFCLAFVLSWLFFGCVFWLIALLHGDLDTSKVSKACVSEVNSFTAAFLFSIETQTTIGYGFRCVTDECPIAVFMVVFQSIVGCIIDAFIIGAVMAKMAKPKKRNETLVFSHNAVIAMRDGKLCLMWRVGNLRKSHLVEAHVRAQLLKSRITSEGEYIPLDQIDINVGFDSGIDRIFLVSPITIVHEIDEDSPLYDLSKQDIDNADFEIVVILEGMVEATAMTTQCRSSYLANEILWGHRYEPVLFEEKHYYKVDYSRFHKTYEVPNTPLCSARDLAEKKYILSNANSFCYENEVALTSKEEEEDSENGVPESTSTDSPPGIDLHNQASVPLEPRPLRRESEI
hERG protect: shields human hERG channel from block by proarrhythmic agents | activation (rescue from dofetilide block), less the hit threshold, % at 10 µM | CHO-hERG, FluxOR thallium flux, dofetilide IC70 present | Q12809 | hit rate 0.51% among 310,000;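 active means activation above the mean of controls blocked by dofetilide plus 5 SD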;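 further: thallium influx through hERG after potassium depolarization seen as dye fluorescence rise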
KCNQ1 block: blocks the human KCNQ1 potassium channel. B-score at 10 µM. CHO-K1 KCNQ1, FluxOR thallium flux fluorescence; hits give high values. hit rate 1.3% among 310,000;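 active means compounds whose thallium flux B-score, printed positive for inhibition, exceeds three library SD while starting fluorescence stays within three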;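 further: channel opened by potassium depolarization with thallium stimulus after 20 min compound exposure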
Starred values were filed as active, the others as inactive. In the library only some 3.7% were active in any assay of this set; here they are far more common.

`CCC(C)(C)c1nnc(NC(=O)CCC2CCCCC2)s1` gave KCNK9 block inactive, KCNK3 block inactive, KCNQ1 act inactive, Kir21 block -0.59, hERG protect -7.5 and KCNQ1 block inactive.
For COc1cccc(CN2CCN(C(=O)c3cc(-c4ccncc4)nc4ccc(C)cc34)CC2)c1 the results were KCNK9 block inactive, KCNK3 block inactive, KCNQ1 act inactive, Kir21 block -0.73, hERG protect -36.0 and KCNQ1 block inactive.
`Cn1cncc1C#Cc1ccc2cc(CCO)oc(=O)c2c1` gave KCNK3 block inactive.
Screening O=C(O)C1CCN(C(=O)CSc2nc3ccccc3s2)CC1 returned KCNK9 block inactive, KCNK3 block inactive, KCNQ1 act inactive, Kir21 block -0.96, hERG protect -8.3 and KCNQ1 block inactive.
For COc1cc(SC#N)ccc1N=Cc1c(C)[nH]n(-c2ccc(Cl)cc2)c1=O the results were KCNK9 block inactive, KCNK3 block inactive, KCNQ1 act inactive, Kir21 block -0.52, hERG protect -7.0 and KCNQ1 block inactive.
For CCOC(=O)C1=C(CS(=O)(=O)c2ccc(C)cc2)NC(=O)NC1c1cc(OC)c(O)c(OC)c1 (configuration not stated) the results were KCNK9 block inactive, KCNK3 block inactive, KCNQ1 act inactive, Kir21 block -0.1, hERG protect -7.5 and KCNQ1 block inactive.
`O=C(O)/C(=C/c1ccc(Cl)c([N+](=O)[O-])c1)c1ccc(S(=O)(=O)N2CCCCC2)s1` gave KCNK3 block inactive.
COC(=O)C1=C(Nc2ccccc2NS(=O)(=O)c2ccc(C(F)(F)F)cc2Cl)CSC1 was read as KCNK9 block inactive, KCNK3 block inactive, KCNQ1 act inactive, Kir21 block -0.02, hERG protect -11.2 and KCNQ1 block 6*.
For COc1ccc(C(CNC(=O)C(C)c2ccc3cc(OC)ccc3c2)N(C)C)cc1 (configuration not stated) the results were KCNK9 block inactive, KCNK3 block inactive, KCNQ1 act inactive, Kir21 block -4.91*, hERG protect -7.3 and KCNQ1 block inactive.
For CCc1cccc(NC(=O)CCCn2nc(CC)n3c(cc4occc43)c2=O)c1 the results were KCNK9 block inactive, KCNK3 block inactive, KCNQ1 act inactive, Kir21 block -5.02*, hERG protect -11.0 and KCNQ1 block inactive.
Screening COc1ccccc1OCC#CCNC1CCCCC1C (configuration not stated) returned KCNK9 block inactive, KCNK3 block inactive, KCNQ1 act inactive, Kir21 block -5.51*, hERG protect -21.9 and KCNQ1 block inactive.
CC(C)Cn1c(-c2csc3c2CCCC3)n[nH]c1=S was read as KCNK9 block inactive, KCNK3 block inactive, KCNQ1 act inactive, Kir21 block 0.05, hERG protect -10.7 and KCNQ1 block inactive.
CCCCC(CC)CN1C(=O)/C(=C/c2ccncc2)SC1=S (configuration not stated) was read as KCNK9 block inactive, KCNK3 block inactive, KCNQ1 act inactive, Kir21 block -3.5, hERG protect -2.9 and KCNQ1 block 7*.
For O=C(CCNC(=O)c1ccc([N+](=O)[O-])cc1)Nc1ccc(S(=O)(=O)N2CCOCC2)cc1 the results were KCNK9 block inactive, KCNK3 block inactive, KCNQ1 act inactive, Kir21 block -0.38, hERG protect -11.3 and KCNQ1 block inactive.
`Cc1cc(C)n(-c2c(C)[nH]c3ccccc23)n1` gave KCNK9 block inactive, KCNK3 block inactive, KCNQ1 act inactive, Kir21 block -4.21*, hERG protect -3.8 and KCNQ1 block inactive.
`Cc1ccc(C(C)C)c(OCCNC(=S)Nc2cccc3ccccc23)c1` gave KCNK9 block inactive, KCNK3 block inactive, KCNQ1 act inactive, Kir21 block -0.84, hERG protect -9.2 and KCNQ1 block 8*.
COc1ccc(C)cc1C1=Nc2ccccc2C1(C)C was read as KCNK9 block inactive, KCNK3 block inactive, KCNQ1 act inactive, Kir21 block -4.97*, hERG protect -5.5 and KCNQ1 block inactive.
